According to ChEMBL document CHEMBL1122578, “A colon-specific drug-delivery system based on drug glycosides and the glycosidases of colonic bacteria” (J Med Chem, 1984):

Experiments:
Format in all cases: functional, organism-based
Rattus norvegicus [1] = assay: Recovery of glucoside from small intestine at 5 hr after administration of 7.5 mg of the compound
Summary of the method: (§1)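 Male Sprague-Dawley rats (ca. 250 g), fasted 16 h, water withdrawn ≥30 min before dosing; glucoside 7.5 mg by gastric intubation in 0.5 mL water/95% EtOH (3:1). Killed by CO2 then thoracotomy at 3–6 h; small intestine and cecum removed. Contents (MeOH) and tissues (0.01 M KH2PO4) homogenized with internal-standard steroid, centrifuged, filtered, quantified by C-18 HPLC-UV (MeOH/0.01 M KH2PO4 56.5:43.5); mean of four animals.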

Rattus norvegicus [2] = assay: Recovery of glucoside from cecum at 4 hr after administration of 7.5 mg of the compound; conditions: Caecum; summary of the method: as §1
Rattus norvegicus [3] = assay: Recovery of glucoside from small intestine at 3h after administration of 7.5 mg of the compound; summary of the method: as §1
Rattus norvegicus [4] = assay: Recovery of glucoside from small intestine at 4 hr after administration of 7.5 mg of the compound; summary of the method: as §1
Rattus norvegicus [5] = assay: Recovery of glucoside from cecum at 5 hr after administration of 7.5 mg of the compound; conditions: Caecum; summary of the method: as §1
Rattus norvegicus [6] = assay: Recovery of glucoside from small intestine at 6 hr after administration of 7.5 mg of the compound; summary of the method: as §1
Rattus norvegicus [7] = assay: Recovery of glucoside from cecum at 6 hr after administration of 7.5 mg of the compound; conditions: Caecum; summary of the method: as §1
Rattus norvegicus [8] = assay: Recovery of glucoside from cecum at 3h after administration of 7.5 mg.; conditions: Caecum; summary of the method: as §1
Rattus norvegicus [9] = assay: Recovery of steroid from cecum at 4 hr after administration of 7.5 mg of the compound; conditions: Caecum; summary of the method: as §1
Rattus norvegicus [10] = assay: Recovery of steroid from small intestine at 3h after administration of 7.5 mg of the compound; summary of the method: as §1
Rattus norvegicus [11] = assay: Recovery of steroid from cecum at 3h after administration of 7.5 mg of the compound; conditions: Caecum; summary of the method: as §1
Rattus norvegicus [12] = assay: Recovery of steroid from small intestine at 5 hr after administration of 7.5 mg of the compound; summary of the method: as §1
Rattus norvegicus [13] = assay: Recovery of steroid from cecum at 6 hr after administration of 7.5 mg of the compound; conditions: Caecum; summary of the method: as §1
Rattus norvegicus [14] = assay: Recovery of steroid from small intestine at 6 hr after administration of 7.5 mg of the compound; summary of the method: as §1
Rattus norvegicus [15] = assay: Recovery of steroid from small intestine at 4 hr after administration of 7.5 mg of the compound; summary of the method: as §1
Rattus norvegicus [16] = assay: Recovery of steroid from cecum at 5 hr after administration of 7.5 mg of the compound; conditions: Caecum; summary of the method: as §1
Rattus norvegicus [17] = assay: Recovery of glucoside from cecum at 3h after administration of 7.5 mg of the compound; conditions: Caecum; summary of the method: as §1

C[C@@H]1CC2C3CCC4=CC(=O)C=CC4(C)[C@@]3(F)C(O)CC2(C)[C@@]1(O)C(=O)CO[C@@H]1O[C@H](CO)[C@@H](O)[C@H](O)[C@H]1O (some centres not stated) gave a Recovery (Rattus norvegicus [1]) of 0.24 mg, a Recovery (Rattus norvegicus [2]) of 0.02 mg and a Recovery (Rattus norvegicus [3]) of 5.61 mg. It also gave a Recovery (Rattus norvegicus [4]) of 5 mg, a Recovery (Rattus norvegicus [5]) of 0.23 mg and a Recovery (Rattus norvegicus [6]) of 0.94 mg. For the same compound, the Recovery (Rattus norvegicus [7]) was 0.04 mg and the Recovery (Rattus norvegicus [8]) was 0.21 mg.
In the case of C[C@@H]1C[C@H]2[C@@H]3CCC4=CC(=O)C=C[C@]4(C)[C@@]3(F)[C@@H](O)C[C@]2(C)[C@@]1(O)C(=O)CO, the Recovery (Rattus norvegicus [9]) is reported as 0.05 mg, the Recovery (Rattus norvegicus [10]) is reported as 0.13 mg and the Recovery (Rattus norvegicus [11]) is reported as 0.09 mg. It also gave a Recovery (Rattus norvegicus [12]) of 0.12 mg, a Recovery (Rattus norvegicus [13]) of 1.66 mg and a Recovery (Rattus norvegicus [14]) of 0.18 mg. The Recovery (Rattus norvegicus [15]) was 0.11 mg and the Recovery (Rattus norvegicus [16]) was 2.24 mg.
C[C@]12C=CC(=O)C=C1CC[C@@H]1[C@@H]2[C@@H](O)C[C@@]2(C)[C@H]1CC[C@]2(O)C(=O)CO was tested, and the Recovery (Rattus norvegicus [9]) was 0 mg, the Recovery (Rattus norvegicus [10]) was 0.3 mg and the Recovery (Rattus norvegicus [11]) was 0 mg. The Recovery (Rattus norvegicus [12]) was 0.09 mg, the Recovery (Rattus norvegicus [13]) was 0.29 mg and the Recovery (Rattus norvegicus [14]) was 0.03 mg. The Recovery (Rattus norvegicus [15]) was 0.18 mg and the Recovery (Rattus norvegicus [16]) was 0.57 mg.
In the case of C[C@]12C=CC(=O)C=C1CC[C@@H]1[C@@H]2C(O)C[C@@]2(C)[C@H]1CC[C@]2(O)C(=O)CO[C@@H]1O[C@H](CO)[C@@H](O)[C@H](O)[C@H]1O (some centres not stated), the Recovery (Rattus norvegicus [1]) is reported as 0.19 mg, the Recovery (Rattus norvegicus [2]) is reported as 0 mg and the Recovery (Rattus norvegicus [3]) is reported as 1.57 mg. For the same compound, the Recovery (Rattus norvegicus [4]) was 1.73 mg, the Recovery (Rattus norvegicus [17]) was 0 mg and the Recovery (Rattus norvegicus [5]) was 0 mg. The Recovery (Rattus norvegicus [6]) was 0.18 mg and the Recovery (Rattus norvegicus [7]) was 0.06 mg.
